# From publication PMC10824694 (Blood Advances, 2023)
# Key:
# [1] = system: K-562; assay: cells; type: cell-based; conditions: Homo sapiens, K562, 72 h
# [2] = system: LOX IMVI; assay: cells; type: cell-based; conditions: Homo sapiens, 72 h
# [3] = system: SN12C; assay: cells; type: cell-based; conditions: Homo sapiens, 72 h
# [4] = system: Panc1; assay: cells; type: cell-based; conditions: Homo sapiens, PANC-1, 72 h
# [5] = system: HS 578T; assay: cells; type: cell-based; conditions: Homo sapiens, 72 h
# [6] = system: SK-OV-3; assay: cells; type: cell-based; conditions: Homo sapiens, SK-OV-3, 72 h
# [7] = system: UACC-257; assay: cells; type: cell-based; conditions: Homo sapiens, UACC-257, 72 h
# [8] = system: A549/ATCC; assay: cells; type: cell-based; conditions: Homo sapiens, A549, 72 h
# [9] = system: SK-MEL-28; assay: cells; type: cell-based; conditions: Homo sapiens, SK-MEL-28, 72 h
# [10] = system: 371-kinase panel; assay: Kinome screening, HotSpot assay platform; type: biochemical; conditions: 10 μM, panel of 371 kinases
# How it was run: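 The HotSpot platform was run against a 371-kinase panel with test compounds at 1 µM and 10 µM. A hit was a kinase whose activity was inhibited by ≥50%.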
# [11] = system: Mutu; assay: cells; type: cell-based; conditions: Homo sapiens, 72 h
# [12] = system: UO-31; assay: cells; type: cell-based; conditions: Homo sapiens, UO-31, 72 h
# [13] = system: NCI-H460; assay: cells; type: cell-based; conditions: Homo sapiens, NCI-H460, 72 h
# [14] = system: HL-60(TB); assay: cells; type: cell-based; conditions: Homo sapiens, HL-60, 72 h
# [15] = system: HCT-116; assay: cells; type: cell-based; conditions: Homo sapiens, HCT-116, 72 h
# [16] = system: T-47D; assay: cells; type: cell-based; conditions: Homo sapiens, T47D, 72 h
# [17] = system: SNB-75; assay: cells; type: cell-based; conditions: Homo sapiens, SNB-75, 72 h
# [18] = system: FG; assay: cells; type: cell-based; conditions: Homo sapiens, 72 h
# [19] = system: H9-derived xenografted tumors; assay: H9 xenograft T-cell lymphoma model in NSG mice; type: in vivo, mouse; conditions: oral gavage daily 14 days, BBM 50 mg/kg, PA4 5-15 mg/kg per day
# How it was run: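 Female 8-week-old NSG mice received 5×10^6 H9 cells in PBS subcutaneously in the right flank. At a tumour volume of ~30 mm³ (day 16), mice were randomised into 5 groups (n = 5 each): PBS 100 μL, or test compound in PBS, given daily by oral gavage for 14 days. Body weight and tumours were measured 3 times weekly. Mice were euthanised on day 30.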
# [20] = system: NCI-H23; assay: cells; type: cell-based; conditions: Homo sapiens, NCI-H23, 72 h
# [21] = system: MDA-MB-231/ATCC; assay: cells; type: cell-based; conditions: Homo sapiens, MDA-MB-231, 72 h
# [22] = Mouse pharmacokinetics study; type: in vivo
# How it was run: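 Plasma concentration–time profiles were obtained after each route. Absolute oral bioavailability was calculated from the IV and oral data.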
# [23] = system: MOLT-4; assay: cells; type: cell-based; conditions: Homo sapiens, MOLT-4, 72 h
# [24] = system: SW-620; assay: cells; type: cell-based; conditions: Homo sapiens, SW-620, 72 h
# [25] = system: BT-549; assay: cells; type: cell-based; conditions: Homo sapiens, BT-549, 72 h
# [26] = system: OVCAR-8; assay: cells; type: cell-based; conditions: Homo sapiens, OVCAR-8, 72 h
# [27] = system: UACC-62; assay: cells; type: cell-based; conditions: Homo sapiens, UACC-62, 72 h
# [28] = system: A498; assay: cells; type: cell-based; conditions: Homo sapiens, A498, 72 h
# [29] = system: OVCAR-5; assay: cells; type: cell-based; conditions: Homo sapiens, OVCAR-5, 72 h
# [30] = system: MALME-3M; assay: cells; type: cell-based; conditions: Homo sapiens, 72 h
# [31] = system: MDA-MB-468; assay: cells; type: cell-based; conditions: Homo sapiens, MDA-MB-468, 72 h
# [32] = target: T1, CAMKIIγ (Homo sapiens, UniProt Q13555); assay: nano-DSF assay with purified CAMKIIγ protein; type: binding; conditions: in words
# Target sequence in this assay (Q13555 14-272 limits assumed): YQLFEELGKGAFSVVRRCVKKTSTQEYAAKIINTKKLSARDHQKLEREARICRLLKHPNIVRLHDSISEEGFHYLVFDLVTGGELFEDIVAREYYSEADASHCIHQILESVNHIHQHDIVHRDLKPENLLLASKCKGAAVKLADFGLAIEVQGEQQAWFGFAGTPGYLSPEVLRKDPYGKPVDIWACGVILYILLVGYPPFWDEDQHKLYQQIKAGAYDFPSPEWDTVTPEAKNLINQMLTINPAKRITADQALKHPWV
# [33] = system: OVCAR-4; assay: cells; type: cell-based; conditions: Homo sapiens, OVCAR-4, 72 h
# [34] = system: NCI/ADR-RES; assay: cells; type: cell-based; conditions: Homo sapiens, 72 h
# [35] = system: BxPC3; assay: cells; type: cell-based; conditions: Homo sapiens, BXPC-3, 72 h
# [36] = system: RPMI-8226; assay: cells; type: cell-based; conditions: Homo sapiens, RPMI-8226, 72 h
# [37] = system: NCI-H522; assay: cells; type: cell-based; conditions: Homo sapiens, NCI-H522, 72 h
# [38] = system: MCF7; assay: cells; type: cell-based; conditions: Homo sapiens, MCF7, 72 h
# [39] = system: 786-0; assay: cells; type: cell-based; conditions: Homo sapiens, 786-0, 72 h
# [40] = system: HCT-15; assay: cells; type: cell-based; conditions: Homo sapiens, HCT-15, 72 h
# [41] = system: PC-3; assay: cells; type: cell-based; conditions: Homo sapiens, PC-3, 72 h
# [42] = system: COLO 205; assay: cells; type: cell-based; conditions: Homo sapiens, COLO 205, 72 h
# [43] = system: MDA-MB-435; assay: cells; type: cell-based; conditions: Homo sapiens, MDA-MB-435, 72 h
# [44] = system: HOP-62; assay: cells; type: cell-based; conditions: Homo sapiens, HOP-62, 72 h
# [45] = system: SR; assay: cells; type: cell-based; conditions: Homo sapiens, 72 h
# [46] = system: Rael; assay: cells; type: cell-based; conditions: Homo sapiens, 72 h
# [47] = system: KM12; assay: cells; type: cell-based; conditions: Homo sapiens, KM12, 72 h
# [48] = system: OVCAR-3; assay: cells; type: cell-based; conditions: Homo sapiens, OVCAR-3, 72 h
# [49] = system: M14; assay: cells; type: cell-based; conditions: Homo sapiens, M14, 72 h
# [50] = system: SNB-19; assay: cells; type: cell-based; conditions: Homo sapiens, SNB-19, 72 h
# [51] = system: CaPan2; assay: cells; type: cell-based; conditions: Homo sapiens, Capan-2, 72 h
# [52] = system: SF-539; assay: cells; type: cell-based; conditions: Homo sapiens, SF-539, 72 h
# [53] = system: SK-MEL-5; assay: cells; type: cell-based; conditions: Homo sapiens, SK-MEL-5, 72 h
# [54] = system: DHL6; assay: cells; type: cell-based; conditions: Homo sapiens, 72 h
# [55] = system: HOP-92; assay: cells; type: cell-based; conditions: Homo sapiens, HOP-92, 72 h
# [56] = system: DU-145; assay: cells; type: cell-based; conditions: Homo sapiens, DU-145, 72 h
# [57] = system: Namalwa; assay: cells; type: cell-based; conditions: Homo sapiens, 72 h
# [58] = system: JB6; assay: cells; type: cell-based; conditions: Homo sapiens, JB6, 72 h
# [59] = system: EKVX; assay: cells; type: cell-based; conditions: Homo sapiens, 72 h
# [60] = system: TK-10; assay: cells; type: cell-based; conditions: Homo sapiens, TK-10, 72 h
# [61] = system: CCRF-CEM; assay: cells; type: cell-based; conditions: Homo sapiens, 72 h
# [62] = system: SF-295; assay: cells; type: cell-based; conditions: Homo sapiens, SF-295, 72 h
# [63] = system: CAKI-1; assay: cells; type: cell-based; conditions: Homo sapiens, CAKI-1, 72 h
# [64] = system: NCI-H226; assay: cells; type: cell-based; conditions: Homo sapiens, NCI-H226, 72 h
# [65] = system: U251; assay: cells; type: cell-based; conditions: Homo sapiens, U-251, 72 h
# [66] = system: NCI-H322M; assay: cells; type: cell-based; conditions: Homo sapiens, 72 h
# [67] = system: ACHN; assay: cells; type: cell-based; conditions: Homo sapiens, 72 h
# [68] = system: SK-MEL-2; assay: cells; type: cell-based; conditions: Homo sapiens, SK-MEL-2, 72 h
# [69] = system: SF-268; assay: cells; type: cell-based; conditions: Homo sapiens, SF-268, 72 h
# [70] = system: HT29; assay: cells; type: cell-based; conditions: Homo sapiens, HT-29, 72 h
# [71] = system: HCC-2998; assay: cells; type: cell-based; conditions: Homo sapiens, HCC 2998, 72 h
# [72] = system: RXF 393; assay: cells; type: cell-based; conditions: Homo sapiens, RXF 393, 72 h
# [73] = system: H9; assay: cells; type: cell-based; conditions: Homo sapiens, H9, 72 h
# [74] = target: T1, CAMKIIγ; assay: Cellular thermal shift assay; type: cell-based; conditions: H9 cells, 5 μM, 1 hour; vs DMSO
# Target sequence in this assay (Q13555 whole entry): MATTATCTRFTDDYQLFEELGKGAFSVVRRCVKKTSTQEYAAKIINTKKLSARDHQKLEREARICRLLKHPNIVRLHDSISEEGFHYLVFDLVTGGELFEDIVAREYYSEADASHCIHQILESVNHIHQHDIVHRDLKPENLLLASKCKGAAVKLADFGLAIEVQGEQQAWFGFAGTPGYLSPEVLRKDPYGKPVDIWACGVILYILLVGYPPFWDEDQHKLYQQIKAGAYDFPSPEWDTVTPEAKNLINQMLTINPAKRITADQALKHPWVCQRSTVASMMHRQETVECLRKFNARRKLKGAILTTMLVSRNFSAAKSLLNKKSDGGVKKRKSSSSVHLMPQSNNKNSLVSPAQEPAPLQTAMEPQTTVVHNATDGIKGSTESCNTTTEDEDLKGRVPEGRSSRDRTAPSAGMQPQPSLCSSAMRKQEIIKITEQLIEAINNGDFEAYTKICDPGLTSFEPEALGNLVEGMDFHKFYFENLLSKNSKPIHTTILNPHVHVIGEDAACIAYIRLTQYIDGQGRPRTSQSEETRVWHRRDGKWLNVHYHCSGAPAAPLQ
structure (smiles),measurement,setting,value
"COc1cc2c3cc1Oc1c(OC)c(OC)cc4c1[C@@H](Cc1ccc(O)c(c1)Oc1ccc(cc1)C[C@@H]3N(C)CC2)N(C)CC4 [BBM, berbamine]",IC50,[1],5.11 µM
same,IC50,[2],23 µM
same,IC50,[3],41.8 µM
same,IC50,[4],24.8 µM
same,IC50,[5],12.4 µM
same,IC50,[6],13.4 µM
same,IC50,[7],6.5 µM
same,IC50,[8],18.7 µM
same,IC50,[9],15.4 µM
same,number of kinases whose activity was reduced by >50%,[10],none
same,IC50,[11],4.64 µM
same,IC50,[12],9.61 µM
same,IC50,[13],20.5 µM
same,IC50,[14],5.98 µM
same,IC50,[15],10.2 µM
same,IC50,[16],15.7 µM
same,IC50,[17],17.6 µM
same,IC50,[18],32.6 µM
same,body weight,[19],did not reduce body weight
same,IC50,[20],14.9 µM
same,IC50,[21],14.2 µM
same,time detected in blood after oral administration,[22]; male Institute of Cancer Research mice,5 min
same,area under the curve,"[22]; male Institute of Cancer Research mice, plasma",8478 ± 1150
same,bioavailability,"[22]; male, ICR (Institute of Cancer Research), mouse, plasma, po",44.8%
same,IC50,[23],10.7 µM
same,IC50,[24],12.4 µM
same,IC50,[25],8.64 µM
same,IC50,[26],14.6 µM
same,IC50,[27],19.2 µM
same,IC50,[28],6.97 µM
same,IC50,[29],9.88 µM
same,IC50,[30],9.82 µM
same,IC50,[31],10.4 µM
same,change of melting temperature of CAMKIIγ protein,[32],did not significantly change the melting temperature
same,IC50,[33],15.1 µM
same,IC50,[34],24.8 µM
same,IC50,[35],31.9 µM
same,IC50,[36],7.83 µM
same,IC50,[37],21.3 µM
same,IC50,[38],9.93 µM
same,IC50,[39],8.48 µM
same,IC50,[40],11 µM
same,IC50,[41],7.94 µM
same,IC50,[42],16 µM
same,IC50,[43],13.5 µM
same,IC50,[44],23.8 µM
same,IC50,[45],5.14 µM
same,IC50,[46],5.87 µM
same,IC50,[47],17.3 µM
same,IC50,[48],12.3 µM
same,IC50,[49],13.1 µM
same,IC50,[50],16.2 µM
same,IC50,[51],59.1 µM
same,IC50,[52],5.25 µM
same,IC50,[53],9.9 µM
same,IC50,[54],15.9 µM
same,IC50,[55],12.7 µM
same,IC50,[56],27.7 µM
same,IC50,[57],20.7 µM
same,IC50,[58],2.12 µM
same,IC50,[59],6.38 µM
same,IC50,[60],35.8 µM
same,IC50,[61],11.4 µM
same,IC50,[62],13.3 µM
same,IC50,[63],14.2 µM
same,IC50,[64],34.6 µM
same,IC50,[65],10.7 µM
same,IC50,[66],20 µM
same,IC50,[67],20.8 µM
same,IC50,[68],16 µM
same,IC50,[69],13.8 µM
same,IC50,[70],6.56 µM
same,IC50,[71],5.61 µM
same,IC50,[72],16.9 µM
same,IC50,[73],4.67 µM
same,CAMKIIγ degradation temperature (CETSA),[74],did not shift the degradation temperature
